Test results published in ChEMBL document CHEMBL1123247, “Nucleoside conjugates. 7. Synthesis and antitumor activity of 1-beta-D-arabinofuranosylcytosine conjugates of ether lipids” (J Med Chem, 1986).

How the values were obtained:
L1210 [1] = assay: Antitumor activity was determined against the ip implanted L1210 leukemia in mice by change in […] at 40 mg/kg (treatment of 1-5qd schedule) dosage; assay type: functional, Mus musculus; settings: route intraperitoneal
Method in brief: (§1)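 DBA/2J mice, 6 per group (wt 23-28 g), inoculated ip with 1×10^6 L1210 cells on day 0. Treatment was given ip in 0.9% NaCl with 0.5% Tween-80, starting 24 h later. Weight change was taken on day 8. Mice were observed daily until death or 45 days. Median survival T/C and %ILS = (T/C − 1) × 100 came from survivors per NCI protocols, and 45-day survivors were counted.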

L1210 [2] = assay: Antitumor activity was determined against the ip implanted L1210 leukemia in mice by change in […] at 300 mg/kg (treatment of 1qd schedule) dosage; assay type: functional, Mus musculus; settings: route intraperitoneal; method in brief: as §1
L1210 [3] = assay: Antitumor activity was determined against the ic implanted L1210 lymphoid leukemia in mice by percent median survival rate (treated/control) at 300 mg/kg (1 qd treatment schedule) dosage; 21.0/7.0; assay type: functional, Mus musculus
L1210 [4] = assay: Antitumor activity was determined against the ip implanted L1210 leukemia in mice by percent increase in life span at 300 mg/kg (treatment of 1qd schedule) dosage; assay type: functional, Mus musculus; settings: route intraperitoneal
Method in brief: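 DBA/2J mice in groups of 6 (wt 23-28 g) were inoculated ip with 1×10^6 L1210 cells on day 0. Dosing was ip from 24 h, in 0.9% NaCl with 0.5% Tween-80 (conjugates sonicated), across a range of doses. Mice were observed daily until death or 45 days. Median T/C was computed from survivors per NCI protocols, and ILS = (T/C − 1)×100.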

P388 [5] = assay: Antitumor activity against ip implanted P388 leukemia in mice expressed as active dose range (1,5,9qd treatment schedule) required to produce increase in life span by >25% was determined; Range is 100-167; assay type: functional, Mus musculus
Method in brief: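 P388 leukemia: 1 × 10^6 cells were given ip on day 0 to DBA/2J mice, groups of 6 (23-33 g). Treatment was ip from 24 h after inoculation, vehicle 0.9% NaCl with 0.5% Tween-80. Mice were observed daily until death or 45 days. Median survival T/C was calculated from survivors per NCI protocols, and ILS = (T/C − 1) × 100. Active range means doses giving ILS ≥25%; optimal dose means greatest ILS.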

L1210 [6] = assay: Antitumor activity was determined against the ic implanted L1210 lymphoid leukemia in mice by change in […] at 167 mg/kg (treatment of 1, 5, 9qd schedule) dosage; assay type: functional, Mus musculus
Method in brief: (§2)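 DBA/2J mice, 6 per group (wt 26-32 g), inoculated ic with 1×10^5 L1210 cells on day 0. Dosing ip began 24 h after inoculation, with a sonicated solution or suspension in 0.9% NaCl containing 0.5% Tween-80, given over a range of doses. Animals were followed daily until death. Body weight change, median survival T/C, and %ILS = (T/C − 1) × 100 were computed from survivors per NCI protocols.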

L1210 [7] = assay: Antitumor activity was determined against the ip implanted L1210 leukemia in mice by percent median survival rate (treated/control) at 80 mg/kg (treatment of 1-5qd schedule) dosage; 25.5/7.0; assay type: functional, Mus musculus; settings: route intraperitoneal
Method in brief: (§3)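 DBA/2J mice, 23-28 g, in groups of 6, were inoculated ip with 1×10^6 L1210 cells on day 0. Dosing was ip starting 24 h later on the stated daily schedules. Conjugates were given as sonicated solutions and reference prodrugs as suspensions in 0.9% NaCl with 0.5% Tween-80. Mice were observed daily until death or 45 days. Median survival T/C was calculated from survivors per NCI protocols.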

L1210 [8] = assay: Antitumor activity was determined against the ip implanted L1210 leukemia in mice by range in survival days at 100 mg/kg (treatment of 1-5qd schedule) dosage; 18-32; assay type: functional, Mus musculus; settings: route intraperitoneal; method in brief: as §3
L1210 [9] = assay: Antitumor activity against ip implanted L1210 leukemia in mice expressed as active dose range (1-5qd treatment schedule) required to produce increase in life span by >25% was determined; 60-100; assay type: functional, Mus musculus
Method in brief: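 DBA/2J mice, groups of 6 (23-28 g), were inoculated ip with 1 × 10^6 L1210 cells on day 0. Dosing was ip from 24 h, in 0.9% NaCl with 0.5% Tween-80 (sonicated solution or suspension). Mice were observed daily until death or day 45. Median survival T/C followed NCI protocols, and ILS = (T/C − 1) × 100. Active range means doses giving ILS ≥25%; optimal dose means greatest ILS.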

P388 [10] = assay: Antitumor activity was determined against the ip implanted P388 leukemia in mice by percent median survival rate (treated/control) at 500 mg/kg (treatment of 1qd schedule) dosage; >45.0/11.0; assay type: functional, Mus musculus; settings: route intraperitoneal
P388 [11] = assay: Antitumor activity was determined against the ip implanted P388 leukemia in mice by range in survival days at 67 mg/kg (treatment of 1,5,9qd schedule) dosage; Range is 21-31; assay type: functional, Mus musculus; settings: route intraperitoneal
L1210 [12] = assay: Antitumor activity was determined against the ic implanted L1210 lymphoid leukemia in mice by range in survival days at 100 mg/kg (treatment of 1-9qd schedule) dosage; Range is 11-18; assay type: functional, Mus musculus
L1210 [13] = assay: Antitumor activity was determined against the ic implanted L1210 lymphoid leukemia in mice by change in […] at 300 mg/kg (treatment of 1-5qd schedule) dosage; assay type: functional, Mus musculus; method in brief: as §2
L1210 [14] = assay: Antitumor activity was determined against the ip implanted L1210 leukemia in mice by change in […] at 400 mg/kg (treatment of 1-5qd schedule) dosage; assay type: functional, Mus musculus; settings: dose 200 mg/kg; route intraperitoneal; in the assay text read “200 mg/kg” for “400 mg/kg”; method in brief: as §1
L1210 [15] = assay: Antitumor activity against ic implanted L1210 lymphoid leukemia in mice expressed as active dose range (1-9qd treatment schedule) required to produce increase in life span by >25% was determined; Range is 100-300; assay type: functional, Mus musculus
Method in brief: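 DBA/2J mice, groups of 6 (26-32 g), got 1 × 10^5 L1210 cells ic on day 0. Dosing was ip starting 24 h later, as a sonicated solution or suspension in 0.9% NaCl with 0.5% Tween-80, over a wide dose range. Mice were followed daily until death. Median survival T/C was taken from survivors per NCI protocols, and ILS = (T/C − 1) × 100. Active range means doses giving ILS ≥25%; optimal dose means greatest ILS.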

L1210 [16] = assay: Antitumor activity was determined against the ic implanted L1210 lymphoid leukemia in mice by median survival time at 100 mg/kg (treatment of 1-9qd schedule) dosage; 14/7.0
L1210 [17] = assay: Antitumor activity was determined against the ic implanted L1210 lymphoid leukemia in mice by median survival time at 300 mg/kg (treatment of 1-5qd schedule) dosage; 16.0/7.0

CCCCCCCCCCCCCCCC(=O)OC[C@H](COP(=O)(O)OP(=O)(O)OC[C@H]1O[C@@H](n2ccc(N)nc2=O)[C@@H](O)[C@@H]1O)OC(=O)CCCCCCCCCCCCCCC
Weight change (L1210 [1]): -1.9 g mouse-1 | Weight change (L1210 [2]): -0.62 g mouse-1 | median survival time (L1210 [3]): 21 days | ILS (L1210 [4]): 215 | Active dose range (P388 [5]): 100 mg/kg/day

CCCCCCCCCCCCCCCCOCC(COP(=O)(O)OP(=O)(O)OC[C@H]1O[C@@H](n2ccc(N)nc2=O)[C@@H](O)[C@@H]1O)OC(=O)CCCCCCCCCCCCCCC (mixture of isomers)
Weight change (L1210 [6]): -1.15 g mouse-1 | T/C (L1210 [7]): 25.5%

CCCCCCCCCCCCCCCCCCOCC(COP(=O)(O)OP(=O)(O)OC[C@H]1O[C@@H](n2ccc(N)nc2=O)[C@@H](O)[C@@H]1O)OC(=O)CCCCCCCCCCCCCCC (mixture of isomers)
Range (L1210 [8]): 18 | Active dose range (L1210 [9]): 60 mg/kg/day | T/C (P388 [10]): >45% | Range (P388 [11]): 21

Nc1ccn([C@@H]2O[C@H](CO)[C@@H](O)[C@@H]2O)c(=O)n1 [CYTARABINE]
Range (L1210 [12]): 11 | Weight change (L1210 [13]): -6.1 | Weight change (L1210 [14]): -2.9 g mouse-1 | Active dose range (L1210 [15]): 100 mg/kg/day | median survival time (L1210 [16]): 14 days | median survival time (L1210 [17]): 16 days
